Experimental data taken from ChEMBL document CHEMBL5038571, “Design and Synthesis of EZH2-Based PROTACs to Degrade the PRC2 Complex for Targeting the Noncatalytic Activity of EZH2” (J Med Chem, 2021).
The source made the active and inactive calls. The rule behind the calls is not given here.

Legend:
[1] = biological target: T1, Protein cereblon/Histone-lysine N-methyltransferase EZH2 (Homo sapiens) (UniProt Q15910+Q96SW2); assay: PROTAC activity at CRBN E3 ligase/EZH2 in PRC2 complex in human LNCaP cells assessed as induction of EZH2 degradation by measuring reduction in EZH2 protein level at 1 uM incubated for 48 hrs by Western blot analysis; type: cell-based
T1 sequence (Q15910 whole entry, looked up): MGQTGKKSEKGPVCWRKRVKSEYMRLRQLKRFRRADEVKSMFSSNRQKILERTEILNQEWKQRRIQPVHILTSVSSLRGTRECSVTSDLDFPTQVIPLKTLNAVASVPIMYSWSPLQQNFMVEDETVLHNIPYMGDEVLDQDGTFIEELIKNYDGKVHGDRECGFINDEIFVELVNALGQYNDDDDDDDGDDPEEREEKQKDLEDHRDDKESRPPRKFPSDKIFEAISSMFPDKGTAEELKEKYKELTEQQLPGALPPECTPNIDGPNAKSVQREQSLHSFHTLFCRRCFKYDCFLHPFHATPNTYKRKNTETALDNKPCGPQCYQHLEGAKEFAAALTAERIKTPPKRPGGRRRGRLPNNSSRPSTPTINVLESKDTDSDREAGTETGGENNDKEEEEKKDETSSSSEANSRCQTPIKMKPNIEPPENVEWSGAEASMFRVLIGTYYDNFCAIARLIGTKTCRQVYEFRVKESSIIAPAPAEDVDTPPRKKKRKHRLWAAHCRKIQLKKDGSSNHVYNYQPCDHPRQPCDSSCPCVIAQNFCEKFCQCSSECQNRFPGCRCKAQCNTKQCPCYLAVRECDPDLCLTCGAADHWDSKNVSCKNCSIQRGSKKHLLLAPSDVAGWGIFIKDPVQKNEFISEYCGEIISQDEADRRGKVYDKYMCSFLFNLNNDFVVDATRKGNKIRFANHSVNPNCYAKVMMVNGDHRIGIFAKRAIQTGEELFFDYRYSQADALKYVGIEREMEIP
T1 sequence (Q96SW2 whole entry, looked up): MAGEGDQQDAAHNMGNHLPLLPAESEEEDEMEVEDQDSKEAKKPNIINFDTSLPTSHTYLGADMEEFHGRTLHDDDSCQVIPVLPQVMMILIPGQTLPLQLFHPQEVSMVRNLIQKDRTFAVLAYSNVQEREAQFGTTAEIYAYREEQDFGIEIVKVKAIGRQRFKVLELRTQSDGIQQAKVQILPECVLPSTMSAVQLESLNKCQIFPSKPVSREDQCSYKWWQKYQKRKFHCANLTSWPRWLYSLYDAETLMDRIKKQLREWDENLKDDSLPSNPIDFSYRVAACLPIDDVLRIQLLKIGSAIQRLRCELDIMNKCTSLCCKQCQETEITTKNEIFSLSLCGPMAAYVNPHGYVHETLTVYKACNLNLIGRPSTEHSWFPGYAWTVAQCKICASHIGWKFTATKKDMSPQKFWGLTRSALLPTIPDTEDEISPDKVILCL
In short: (§1)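 Cancer cell lines exposed to 1 μM compound for 48 h. Lysates immunoblotted (SDS-PAGE, nitrocellulose, 5% milk block, primary antibody overnight at 4 °C) for EZH2, SUZ12, EED, RbAp48 and H3K27me3. Bands quantified by densitometry and normalized to GAPDH.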

[2] = biological target: T1, Protein cereblon/Histone-lysine N-methyltransferase EZH2 (Homo sapiens); assay: PROTAC activity at CRBN E3 ligase/EZH2 in PRC2 complex in human DU-145 cells assessed as induction of SUZ12 degradation by measuring reduction in SUZ12 protein level at 1 uM incubated for 48 hrs by Western blot analysis; type: cell-based; in short: as §1
WSUDLCL2 [3] = assay: Upregulation of TNFRSF21 mRNA expression in human WSUDLCL2 cells at 1 uM incubated for 48 hrs by qRT-PCR analysis; type: functional, cell-based
In short: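 WSU-DLCL-2 or Pfeiffer cells treated 48 h. Trizol RNA extraction, reverse transcription, SYBR qPCR (95 °C 30 s; 40 cycles of 95 °C 6 s, 60 °C 20 s). mRNA normalized to DMSO-treated cells; mean ± SD of three independent experiments, t-test.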

MDA-MB-468 = assay: Downregulation of ARL6IP mRNA expression in human MDA-MB-468 cells at 10 uM incubated for 48 hrs by qRT-PCR analysis; type: functional, cell-based
In short: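 Cells treated 48 h. Total RNA extracted with Trizol, reverse-transcribed, and SYBR RT-qPCR run: 95 °C 30 s, then 40 cycles of 95 °C 6 s and 60 °C 20 s. mRNA normalized to the DMSO-treated group. Mean SD of three independent experiments, t-test versus DMSO.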

[4] = biological target: T1, Protein cereblon/Histone-lysine N-methyltransferase EZH2 (Homo sapiens); assay: PROTAC activity at CRBN E3 ligase/EZH2 in PRC2 complex in human SK-OV-3 cells assessed as induction of EED degradation by measuring reduction in EED protein level at 1 uM incubated for 48 hrs by Western blot analysis; type: cell-based
In short: (§2)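 Cells cultured in DMEM or RPMI 1640 with 10% FBS and 1% penicillin-streptomycin, 37 °C, 5% CO2; exposed to 1 μM compound for 48 h. Lysates run on SDS-PAGE and transferred to nitrocellulose. Blocked 2 h in 5% skim milk, primary antibody overnight at 4 °C, then secondary antibody. Chemiluminescent detection of PRC2 subunits and H3K27me3.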

WSUDLCL2 [5] = assay: Effect on Histone H3 methylation in human WSUDLCL2 cells assessed as reduction in H3K9me3 levels at upto 10 uM incubated for 48 hrs by Western blot analysis; type: functional, cell-based; settings: dose microM <=10, time 48.0 hrs
In short: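 Lysates run on SDS-PAGE and transferred to nitrocellulose. Membranes blocked with 5% skim milk for 2 h, primary antibody applied overnight at 4 °C, then secondary antibody and chemiluminescent detection of histone H3 methylation marks.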

[6] = biological target: T1, Protein cereblon/Histone-lysine N-methyltransferase EZH2 (Homo sapiens); assay: PROTAC activity at CRBN E3 ligase/EZH2 in PRC2 complex in human WSUDLCL2 cells assessed as downregulation of EED expression at 1 uM pretreated with lenalidomide for 4 hrs followed by compound addition and measured after 48 hrs by Western blot analysis; type: cell-based
In short: (§3)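 WSU-DLCL-2 cells pretreated 4 h with the named inhibitor, then compound added and incubated a further 48 h. EZH2, SUZ12, EED and RbAp48 measured by western blot (nitrocellulose transfer, skim-milk block, primary antibody overnight at 4 °C, chemiluminescent detection).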

[7] = biological target: T1, Protein cereblon/Histone-lysine N-methyltransferase EZH2 (Homo sapiens); assay: PROTAC activity at CRBN E3 ligase/EZH2 in PRC2 complex in human WSUDLCL2 cells assessed as induction of RbAp48 degradation by measuring reduction in RbAp48 protein level at 1 uM measured after 48 to 72 hrs by Western blot analysis; type: cell-based; settings: time 48-72 hrs
[8] = biological target: T1, Protein cereblon/Histone-lysine N-methyltransferase EZH2 (Homo sapiens); assay: PROTAC activity at CRBN E3 ligase/EZH2 in PRC2 complex in human WSUDLCL2 cells assessed as induction of SUZ12 degradation at 1 uM measured up to 2 hrs by Western blot analysis; type: cell-based; settings: time hrs <=2
[9] = biological target: T1, Protein cereblon/Histone-lysine N-methyltransferase EZH2 (Homo sapiens); assay: PROTAC activity at CRBN E3 ligase/EZH2 in PRC2 complex in human WSUDLCL2 cells assessed as downregulation of RbAp48 expression at 1 uM pretreated with MLN4924 for 4 hrs followed by compound addition and measured after 48 hrs by Western blot analysis; type: cell-based; in short: as §3
[10] = biological target: T1, Protein cereblon/Histone-lysine N-methyltransferase EZH2 (Homo sapiens); assay: PROTAC activity at CRBN E3 ligase/EZH2 in PRC2 complex in human SU-DHL-6 cells assessed as induction of RbAp48 degradation by measuring reduction in RbAp48 protein level at 1 uM incubated for 48 hrs by Western blot analysis; type: cell-based; in short: as §2
[11] = biological target: T1, Protein cereblon/Histone-lysine N-methyltransferase EZH2 (Homo sapiens); assay: PROTAC activity at CRBN E3 ligase/EZH2 in PRC2 complex in human WSUDLCL2 cells assessed as induction of EED degradation at 1 uM measured up to 2 hrs by Western blot analysis; type: cell-based; settings: time hrs <=2
[12] = biological target: T1, Protein cereblon/Histone-lysine N-methyltransferase EZH2 (Homo sapiens); assay: PROTAC activity at CRBN E3 ligase/EZH2 in PRC2 complex in human SU-DHL-6 cells assessed as induction of EZH2 degradation by measuring reduction in EZH2 protein level at 1 uM incubated for 48 hrs by Western blot analysis; type: cell-based; in short: as §2
[13] = biological target: T1, Protein cereblon/Histone-lysine N-methyltransferase EZH2 (Homo sapiens); assay: PROTAC activity at CRBN E3 ligase/EZH2 in PRC2 complex in human WSUDLCL2 cells assessed as downregulation of SUZ12 expression at 1 uM pretreated with lenalidomide for 4 hrs followed by compound addition and measured after 48 hrs by Western blot analysis; type: cell-based; in short: as §3
[14] = biological target: T1, Protein cereblon/Histone-lysine N-methyltransferase EZH2 (Homo sapiens); assay: PROTAC activity at CRBN E3 ligase/EZH2 in PRC2 complex in human SU-DHL-6 cells assessed as induction of EED degradation by measuring reduction in EED protein level at 1 uM incubated for 48 hrs by Western blot analysis; type: cell-based; in short: as §2
[15] = biological target: T1, Protein cereblon/Histone-lysine N-methyltransferase EZH2 (Homo sapiens); assay: PROTAC activity at CRBN E3 ligase/EZH2 in PRC2 complex in human WSUDLCL2 cells assessed as increase in EED ubiquitination at 1 uM measured after 48 hrs by co-immunoprecipitation assay; type: cell-based
In short: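 WSU-DLCL-2 cells treated with 1 μM compound for 48 h and lysed in RIPA buffer. Lysates incubated with antibodies overnight at 4 °C, then 3 h with Protein G agarose beads at 4 °C. Proteins eluted in IP buffer and ubiquitination of the target probed by immunoblot.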

A549 = assay: Upregulation of CDKN2A mRNA expression in human A549 cells at 5 uM incubated for 48 hrs by qRT-PCR analysis; type: functional, cell-based
In short: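 A549 cells treated 48 h. Trizol RNA extraction, reverse transcription, SYBR qPCR (95 °C 30 s; 40 cycles of 95 °C 6 s, 60 °C 20 s). mRNA normalized to DMSO-treated cells; mean ± SD of three independent experiments.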

[16] = biological target: T1, Protein cereblon/Histone-lysine N-methyltransferase EZH2 (Homo sapiens); assay: PROTAC activity at CRBN E3 ligase/EZH2 in PRC2 complex in human DU-145 cells assessed as induction of EED degradation by measuring reduction in EED protein level at 1 uM incubated for 48 hrs by Western blot analysis; type: cell-based; in short: as §1

- Activity [1]: Active
- Activity [2]: Active
- Activity [4]: Active
- Activity [6]: inactive
- Activity [7]: Active
- Activity [8]: inactive
- Activity [9]: inactive
- Activity [10]: Active
- Activity [11]: inactive
- Activity [12]: Active
- Activity [13]: inactive
- Activity [14]: Active
- Activity [15]: Active
- Activity [16]: Active
Compound: CCN(c1cc(-c2ccc(CN3CCN(CCCCCCCOc4cccc5c4C(=O)N(C4CCC(=O)NC4=O)C5=O)CC3)cc2)cc(C(=O)NCc2c(C)cc(C)[nH]c2=O)c1C)C1CCOCC1 (stereo not drawn)
- Activity (WSUDLCL2 [3]): Active
- Activity (MDA-MB-468): Active
- Activity (WSUDLCL2 [5]): inactive
- Activity (A549): Active
